From ChEMBL document CHEMBL3227988, “Synthesis and antiviral activities of arabinofuranosyl-5-ethylpyrimidine nucleosides. Selective antiherpes activity of 1-(beta-D-arabinofuranosyl)-5-ethyluracil” (J Med Chem, 1979)
≈ marks a conversion by molar mass, not a printed value. Calls of active or inactive are those of the source. The calls are words filed in the database; no cut-off is given here.

Tests used:
Human alphaherpesvirus 2 [1] = assay: Antiviral activity against Herpes simplex virus-2 196 infected in primary rabbit kidney cells assessed as inhibition of virus-induced cytopathogenicity treated immediately after virus adsorption measured 2 to 3 days after virus infection; format: functional; conditions: Human alphaherpesvirus 2, 196
Human alphaherpesvirus 1 [2] = assay: Antiviral activity against Herpes simplex virus-1 KOS infected in primary rabbit kidney cells assessed as log reduction in virus yield at 100 ug/ml treated immediately after virus adsorption measured 24 to 48 hrs after virus infection; format: functional
Vaccinia virus = assay: Antiviral activity against Vaccinia virus infected in primary rabbit kidney cells assessed as growth inhibition at 100 ug/ml treated immediately after virus adsorption measured 24 to 48 hrs after virus infection; format: functional, organism-based; conditions: Orthopoxvirus vaccinia
Human alphaherpesvirus 1 [3] = assay: Antiviral activity against Herpes simplex virus-1 KOS infected in human skin fibroblast cells assessed as inhibition of virus-induced cytopathogenicity treated immediately after virus adsorption measured 2 to 3 days after virus infection; format: functional; conditions: Human alphaherpesvirus 1, KOS
Human alphaherpesvirus 2 [4] = assay: Antiviral activity against Herpes simplex virus-2 LYONS infected in primary rabbit kidney cells assessed as inhibition of virus-induced cytopathogenicity treated immediately after virus adsorption measured 2 to 3 days after virus infection; format: functional; conditions: Human alphaherpesvirus 2, LYONS
[5] = Antiviral index, ratio of minimal toxic dose require to inhibit cellular DNA synthesis in primary rabbit kidney cells by 50% to minimal effective dose require to inhibit HSV1 KOS cytopathogenicity; format: toxicity, cell-based
Outline: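 Ratio of two doses. Numerator: dose inhibiting cellular DNA synthesis by 50%, measured as dThd or dUrd incorporation over 16 h. Denominator: minimal dose inhibiting HSV-1 KOS cytopathogenicity. For the CPE assay, virus input was 100 CCID50 per culture and compound was added right after adsorption. CPE was scored once untreated infected controls reached full CPE, generally at 2-3 days.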

Human alphaherpesvirus 1 [6] = assay: Antiviral activity against Herpes simplex virus-1 KOS infected in primary rabbit kidney cells assessed as inhibition of virus-induced cytopathogenicity treated immediately after virus adsorption measured 2 to 3 days after virus infection; format: functional; conditions: Human alphaherpesvirus 1, KOS
[7] = tested on: Vesicular stomatitis virus; assay: Antiviral activity against Vesicular stomatitis virus infected in primary rabbit kidney cells assessed as inhibition of virus-induced cytopathogenicity treated immediately after virus adsorption measured 2 to 3 days after virus infection; format: functional
[8] = Antimetabolic activity against primary rabbit kidney cells assessed as inhibition of [methyl-3H]dThd incorporation into DNA after 16 hrs; format: ADME, cell-based, Oryctolagus cuniculus
Outline: (§1)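 Compound added to primary rabbit kidney cell cultures together with the radiolabeled DNA precursor. Input per 10^? cells: [methyl-3H]dThd 0.12 μCi/0.01 nmol, [2-14C]dUrd 14 μCi/250 nmol. Incorporation measured after 16 h incubation. Value is the concentration giving 50% inhibition of precursor incorporation.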

[9] = Antimetabolic activity against primary rabbit kidney cells assessed as inhibition of [2-14C]dUrd incorporation into DNA after 16 hrs; format: ADME, cell-based, Oryctolagus cuniculus; outline: as §1
Human alphaherpesvirus 1 [10] = assay: Antiviral activity against Herpes simplex virus-1 KOS infected in primary rabbit kidney cells assessed as inhibition of virus-induced cytopathogenicity at 200 ug/ml treated immediately after virus adsorption measured 2 to 3 days after virus infection; format: functional, organism-based
Human alphaherpesvirus 2 [11] = assay: Antiviral activity against Herpes simplex virus-2 196 infected in primary rabbit kidney cells assessed as inhibition of virus-induced cytopathogenicity at 200 ug/ml treated immediately after virus adsorption measured 2 to 3 days after virus infection; format: functional, organism-based
Human alphaherpesvirus 1 [12] = assay: Antiviral activity against Herpes simplex virus-1 KOS infected in human skin fibroblast cells assessed as inhibition of virus-induced cytopathogenicity at 200 ug/ml treated immediately after virus adsorption measured 2 to 3 days after virus infection; format: functional, organism-based
Human alphaherpesvirus 2 [13] = assay: Antiviral activity against Herpes simplex virus-2 LYONS infected in primary rabbit kidney cells assessed as inhibition of virus-induced cytopathogenicity at 200 ug/ml treated immediately after virus adsorption measured 2 to 3 days after virus infection; format: functional, organism-based

Question: Which results are given for CCc1cn([C@@H]2O[C@H](CO)[C@@H](O)[C@@H]2O)c(=O)[nH]c1=O?
Answer: MIC (Human alphaherpesvirus 2 [1]): 20 µg/mL (≈ 73.5 µM); log10PFU/ml (Human alphaherpesvirus 1 [2]): >3; inhibition (Vaccinia virus): inactive; MIC (Human alphaherpesvirus 1 [3]): 2 µg/mL (≈ 7.35 µM); MIC (Human alphaherpesvirus 2 [4]): 10 µg/mL (≈ 36.7 µM); selectivity ratio [5]: > 100; MIC (Human alphaherpesvirus 1 [6]): 2 µg/mL (≈ 7.35 µM); MIC [7]: > 200 µg/mL; MIC [8]: > 200 µg/mL; MIC [9]: > 200 µg/mL

Question: What does the source list for Nc1ccn([C@@H]2O[C@H](CO)[C@@H](O)[C@@H]2O)c(=O)n1 [CYTARABINE]?
Answer: MIC (Human alphaherpesvirus 2 [1]): 0.03 µg/mL (≈ 0.123 µM); MIC (Human alphaherpesvirus 1 [3]): 0.02 µg/mL (≈ 0.0822 µM); MIC (Human alphaherpesvirus 2 [4]): 0.04 µg/mL (≈ 0.164 µM); MIC (Human alphaherpesvirus 1 [6]): 0.03 µg/mL (≈ 0.123 µM); MIC [7]: 4 µg/mL (≈ 16.4 µM); MIC [8]: 0.1 µg/mL (≈ 0.411 µM); MIC [9]: 0.05 µg/mL (≈ 0.206 µM)

Question: With CCc1cn([C@@H]2O[C@H](CO)[C@@H](O)[C@@H]2O)c(=O)nc1N as the molecule, how does the MIC (Human alphaherpesvirus 1 [3]) read?
Answer: 20 µg/mL (≈ 73.7 µM)

Question: And the MIC (Human alphaherpesvirus 1 [6])?
Answer: 100 µg/mL (≈ 369 µM)

Question: And the MIC [7]?
Answer: > 200 µg/mL

Question: What about the MIC [9] of the same molecule?
Answer: > 200 µg/mL

Question: Which inhibition (Human alphaherpesvirus 1 [10]) does the source give for CCc1cn([C@H]2O[C@H](CO)[C@@H](O)[C@@H]2O)c(=O)[nH]c1=O here?
Answer: inactive

Question: And the inhibition (Human alphaherpesvirus 2 [11])?
Answer: inactive

Question: And the inhibition (Human alphaherpesvirus 1 [12])?
Answer: inactive

Question: And the inhibition (Human alphaherpesvirus 2 [13])?
Answer: inactive

Question: Which MIC (Human alphaherpesvirus 2 [1]) does the source give for Cc1cn([C@@H]2O[C@H](CO)[C@@H](O)[C@@H]2O)c(=O)[nH]c1=O here?
Answer: 0.4 µg/mL (≈ 1.55 µM)

Question: And the MIC (Human alphaherpesvirus 1 [3])?
Answer: 0.1 µg/mL (≈ 0.387 µM)

Question: And the MIC (Human alphaherpesvirus 2 [4])?
Answer: 0.3 µg/mL (≈ 1.16 µM)

Question: What about the MIC (Human alphaherpesvirus 1 [6]) of the same molecule?
Answer: 0.2 µg/mL (≈ 0.775 µM)

Question: What about the MIC [7] of the same molecule?
Answer: > 200 µg/mL

Question: What about the MIC [8] of the same molecule?
Answer: 300 µg/mL (≈ 1160 µM)

Question: What about the MIC [9] of the same molecule?
Answer: 300 µg/mL (≈ 1160 µM)

Question: For CCc1cn([C@H]2O[C@H](CO)[C@@H](O)[C@@H]2O)c(=O)nc1N, which inhibition (Human alphaherpesvirus 1 [10]) is on record?
Answer: inactive

Question: And the inhibition (Human alphaherpesvirus 2 [11])?
Answer: inactive

Question: What about the inhibition (Human alphaherpesvirus 1 [12]) of the same molecule?
Answer: inactive

Question: And the inhibition (Human alphaherpesvirus 2 [13])?
Answer: inactive

Question: With O=c1ccn([C@@H]2O[C@H](CO)[C@@H](O)[C@@H]2O)c(=O)[nH]1 [ARAURIDINE] as the molecule, how does the MIC (Human alphaherpesvirus 2 [1]) read?
Answer: 20 µg/mL (≈ 81.9 µM)

Question: What about the MIC (Human alphaherpesvirus 1 [3]) of the same molecule?
Answer: 20 µg/mL (≈ 81.9 µM)

Question: And the MIC (Human alphaherpesvirus 2 [4])?
Answer: 20 µg/mL (≈ 81.9 µM)

Question: And the MIC (Human alphaherpesvirus 1 [6])?
Answer: 20 µg/mL (≈ 81.9 µM)

Question: What about the MIC [7] of the same molecule?
Answer: > 200 µg/mL

Question: What about the MIC [8] of the same molecule?
Answer: 300 µg/mL (≈ 1230 µM)

Question: What about the MIC [9] of the same molecule?
Answer: > 400 µg/mL
